In publication PMC5048114 (Iranian Journal of Basic Medical Sciences, 2016):
Converted amounts (≈) assume the structure as drawn.

Tests used:
[1] = DPPH free radical scavenging assay; conditions: 0.3 mM DPPH, 30 min at 37 °C, absorbance 515 nm
Summary of the method: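 Test compound at four concentrations (µg/ml) in microplate wells, mixed with ethanolic DPPH. Blank is solvent alone with DPPH. Absorbance decrease is read after incubation. Run in triplicate and reported as the mean of three values.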

[2] = Ferric reducing antioxidant potential; conditions: 30 min incubation at 37 °C, absorbance 593 nm
Summary of the method: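 FRAP reagent is 300 mM acetate buffer pH 3.6, 20 mM ferric chloride hexahydrate in water and 10 mM TPTZ in 40 mM HCl, combined 10:1:1 by volume (stock concentrations). Test compound at five concentrations (µg/ml) is added to the reagent in microplate wells, and absorbance is read after incubation. Run in triplicate.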

[3] = test system: glutamate-induced neurotoxicity; conditions: concentrations ranging from 0.1 to 10 µM; cited from earlier work

| Structure (SMILES) | IC50 (DPPH radical scavenging activity) [1] [µg/mL] | FRAP [2] [mmol/g] | attenuation of glutamate-induced neurotoxicity [3] |
| --- | --- | --- | --- |
| C[C@@H]1O[C@@H](OC[C@H]2O[C@@H](Oc3cc(O)c4c(=O)cc(-c5ccc(O)cc5)oc4c3)[C@H](O)[C@@H](O)[C@@H]2O)[C@H](O)[C@H](O)[C@H]1O [Isorhoifolin, isorhoifolin] | 1.37 (≈ 2.37 µM) | 7.67 | – |
| COc1cc(O)c2c(=O)c(OC)c(-c3ccc(O)cc3)oc2c1 [Jaranol, jaranol] | 12 (≈ 38.2 µM) | 1.5 | – |
| C[C@@H]1O[C@@H](OC[C@H]2O[C@@H](OCCc3ccc(O)c(O)c3)[C@H](O)[C@@H](O[C@@H]3O[C@@H](C)[C@H](O)[C@@H](O)[C@H]3O)[C@@H]2OC(=O)/C=C/c2ccc(O)c(O)c2)[C@H](O)[C@H](O)[C@H]1O [Poliumoside, poliumoside] | 0.042 (≈ 0.0545 µM) | 14.32 | significantly attenuated glutamate-induced neurotoxicity |

Continued, in another order:

| IC50 (DPPH radical scavenging activity) [1] [µg/mL] | Structure (SMILES) | FRAP [2] [mmol/g] | attenuation of glutamate-induced neurotoxicity [3] |
| --- | --- | --- | --- |
| 0.53 (≈ 0.849 µM) | C[C@@H]1O[C@@H](O[C@@H]2[C@@H](O)[C@H](OCCc3ccc(O)c(O)c3)O[C@H](CO)[C@H]2OC(=O)/C=C/c2ccc(O)c(O)c2)[C@H](O)[C@H](O)[C@H]1O [Verbascoside, verbascoside] | 7.49 | – |
| 0.41 (≈ 0.952 µM) | Cc1c(C)c2c(c(C)c1O)CC[C@@](C)(CCC[C@H](C)CCC[C@H](C)CCCC(C)C)O2 [α- tocopherol, α-tocopherol, reference compound] | 1.99 | – |
